Measurements as given in ChEMBL document CHEMBL2069274, “Novel 3-nitro-1H-1,2,4-triazole-based amides and sulfonamides as potential antitrypanosomal agents” (J Med Chem, 2012).
Calls of active or inactive are those of the source. The calls are words filed in the database; no cut-off is given here.

What was measured:
[1] = test system: Leishmania donovani; assay: Antileishmanial activity against Leishmania donovani MHOM-ET67/L82 amastigotes; assay type: functional, organism-based
Procedure, shortened: (§1)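 96-well format screens: bloodstream-form T. b. rhodesiense trypomastigotes, T. cruzi amastigotes within infected L6 rat skeletal myoblasts, axenically grown L. donovani amastigotes, and uninfected L6 cells for cytotoxicity. IC50 (μM) obtained by linear regression from sigmoidal dose–inhibition curves.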

[2] = Selectivity index, ratio of IC50 for rat L6 cells to IC50 for Trypanosoma cruzi Tulahuen C4 amastigotes
[3] = test system: Trypanosoma brucei rhodesiense; assay: Antitrypanosomal activity against Trypanosoma brucei rhodesiense STIB 900 trypomastigotes; assay type: functional, organism-based; procedure, shortened: as §1
[4] = test system: Trypanosoma brucei brucei; assay: Antitrypanosomal activity against bloodstream form of Trypanosoma brucei brucei Lister 427 clone 221a; assay type: functional, organism-based
Procedure, shortened: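 Bloodstream-form parasites seeded at 1 × 10^3 per ml in growth medium with a range of compound concentrations; where required, TbNTR expression induced with tetracycline (1 μg/mL). Incubation 3 days at 37 °C, then Alamar blue added for a further 16 h. Cell density read and IC50 determined.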

[5] = test system: L6; assay: Cytotoxicity against rat L6 cells; assay type: cell-based; procedure, shortened: as §1
[6] = test system: Trypanosoma cruzi; assay: Antitrypanosomal activity against Trypanosoma cruzi Tulahuen C4 amastigotes; assay type: functional, organism-based; procedure, shortened: as §1
[7] = test system: Trypanosoma cruzi; assay: Ratio of benznidazole IC50 to compound IC50 for Trypanosoma cruzi Tulahuen C4 amastigotes; assay type: functional
[8] = Selectivity index, ratio of IC50 for rat L6 cells to IC50 for Trypanosoma brucei rhodesiense STIB900 trypomastigotes
[9] = target: Trypanothione reductase (Trypanosoma brucei brucei) (UniProt P39051); assay: Inhibition of Trypanosoma brucei brucei trypanothione reductase at <100 uM
Chain of Trypanothione reductase (Trypanosoma brucei brucei) (P39051 whole entry, looked up): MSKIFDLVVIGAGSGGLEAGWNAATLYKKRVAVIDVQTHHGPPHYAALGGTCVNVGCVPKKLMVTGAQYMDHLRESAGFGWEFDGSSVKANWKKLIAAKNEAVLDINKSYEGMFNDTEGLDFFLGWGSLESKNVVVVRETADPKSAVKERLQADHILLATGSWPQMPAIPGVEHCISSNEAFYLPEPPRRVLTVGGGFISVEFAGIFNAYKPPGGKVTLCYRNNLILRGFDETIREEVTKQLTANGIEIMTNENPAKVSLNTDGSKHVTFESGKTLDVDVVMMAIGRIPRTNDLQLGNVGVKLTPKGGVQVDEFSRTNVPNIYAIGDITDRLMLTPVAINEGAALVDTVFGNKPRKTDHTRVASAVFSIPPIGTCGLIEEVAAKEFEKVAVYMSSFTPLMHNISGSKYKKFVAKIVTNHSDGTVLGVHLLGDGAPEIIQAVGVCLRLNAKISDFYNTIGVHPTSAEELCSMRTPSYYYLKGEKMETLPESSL

[10] = test system: Trypanosoma brucei brucei; assay: Activity of Trypanosoma brucei brucei recombinant Type I nitroreductase assessed as oxidised NADH level by spectrophotometric analysis
Procedure, shortened: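 His-tagged recombinant TbNTR, purified, assayed spectrophotometrically at 340 nm with nitrotriazole substrate (100 μM) and NADH (100 μM); activity expressed as nmol NADH oxidized min−1 mg−1 enzyme.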

[11] = test system: Trypanosoma brucei brucei; assay: Selectivity ratio of IC50 for Trypanosoma brucei brucei Lister 427 clone 221a overexpressing tet-inducible NTR in absence of tetracycline to IC50 for Trypanosoma brucei brucei overexpressing tet-inducible NTR in presence of tetracyclin
[12] = test system: Trypanosoma brucei brucei; assay: Antitrypanosomal activity against bloodstream form of Trypanosoma brucei brucei Lister 427 clone 221a overexpressing tet-inducible NTR in absence of tetracycline after 3 days; conditions: 72 h
[13] = test system: Trypanosoma brucei brucei; assay: Antitrypanosomal activity against bloodstream form of Trypanosoma brucei brucei Lister 427 clone 221a overexpressing tet-inducible NTR in presence of tetracycline after 3 days; conditions: 72 h

SMILES | IC50 [1] [µM] | selectivity ratio [2] | IC50 [3] [µM] | IC50 [4] [µM] | IC50 [5] [µM] | IC50 [6] [µM] | Ratio IC50 [7] | selectivity ratio [8] | inhibition [9] | Activity [10] | Ratio IC50 [11] | IC50 [12] [µM] | IC50 [13] [µM]
O=C(NCCCn1cnc([N+](=O)[O-])n1)c1cccc(C(F)(F)F)c1 | 37.3 | > 826 | 3.76 | > 10 | > 292 | 0.353 | 4.4 |  |  |  |  |  | 
O=[N+]([O-])c1ncn(CCNS(=O)(=O)c2cc(C(F)(F)F)cc(C(F)(F)F)c2)n1 | 33.3 | 66.2 | 36.7 | 7.9 | 111 | 1.68 | 0.9 | 3 |  |  |  |  | 
O=[N+]([O-])c1ncn(CCNS(=O)(=O)Cc2ccccc2)n1 | 113 | > 48 | 8.39 |  | > 322 | 6.46 | 0.2 | > 38.3 |  |  |  |  | 
O=C(NCCn1cnc([N+](=O)[O-])n1)c1ccc(OC(F)(F)F)cc1 | 29.2 | > 357 | 1.99 |  | > 261 | 0.73 | 2.1 | > 131 |  |  |  |  | 
O=[N+]([O-])c1nccn1CCCNS(=O)(=O)c1ccc(C(F)(F)F)cc1 | 15.6 | 106 | 27.5 |  | 176 | 1.66 | 0.9 |  | inactive |  |  |  | 
O=C(NCCCn1cnc([N+](=O)[O-])n1)c1cnc2ccccc2n1 | 62.7 | > 379 | 34.9 | > 10 | > 306 | 0.807 | 1.9 |  |  |  |  |  | 
O=C(NCCCCn1cnc([N+](=O)[O-])n1)c1ccc2ccccc2n1 | 13.4 | 691 | 4 | > 10 | 91.5 | 0.132 | 11.8 |  |  | Active |  |  | 
O=C(Cn1cnc([N+](=O)[O-])n1)NCc1ccccc1 | 28.1 | 102 | 9.96 | > 10 | 345 | 3.38 | 0.5 |  |  | Active |  |  | 
O=C(Cn1cnc([N+](=O)[O-])n1)NCc1ccc(C(F)(F)F)cc1 | 10.4 | 133 | 6.47 | 8.5 | 129 | 0.97 | 1.6 |  | inactive |  |  |  | 
COc1cc([C@@H]2c3cc4c(cc3[C@H](O)[C@H]3COC(=O)[C@H]23)OCO4)cc(OC)c1OC [PODOFILOX] |  |  |  |  | 0.022 |  |  |  |  |  |  |  | 
O=C(Cn1cnc([N+](=O)[O-])n1)N1CCC(Cc2ccccc2)CC1 | 51.4 | 468 | 3.4 | > 10 | 144 | 0.307 | 5.1 |  | inactive |  |  |  | 
O=[N+]([O-])c1ncn(CCCNS(=O)(=O)Cc2ccccc2)n1 | 79.4 | > 138 | 6.49 |  | > 308 | 2.24 | 0.7 | > 47.4 |  |  |  |  | 
O=[N+]([O-])c1ncn(CCCNS(=O)(=O)c2cccc3cccnc23)n1 | 32.9 | 519 | 6.52 | > 10 | 208 | 0.4 | 3.9 |  |  |  |  |  | 
O=C(NCCCn1cnc([N+](=O)[O-])n1)c1cc(C(F)(F)F)cc(C(F)(F)F)c1 | 12.3 | 291 | 16.4 | > 10 | 187 | 0.642 | 2.4 | 11.4 |  |  |  |  | 
O=C(NCCCCn1cnc([N+](=O)[O-])n1)c1ccc(OC(F)(F)F)cc1 | 13 | > 2380 | 1.39 | 3.6 | > 268 | 0.113 | 13.8 | > 193 | inactive |  | 11 | 1.05 | 0.1
O=[N+]([O-])c1ncn(CCCNS(=O)(=O)c2cc(C(F)(F)F)cc(C(F)(F)F)c2)n1 | 20.7 | 338 | 11.3 | 6.6 | 109 | 0.322 | 4.9 | 9.6 |  |  |  |  | 

SMILES | IC50 [1] [µM] | selectivity ratio [2] | IC50 [3] [µM] | IC50 [4] [µM] | IC50 [5] [µM] | IC50 [6] [µM] | Ratio IC50 [7] | selectivity ratio [8] | inhibition [9] | Activity [10] | Ratio IC50 [11] | IC50 [12] [µM] | IC50 [13] [µM]
O=C(NCCCn1cnc([N+](=O)[O-])n1)c1ccc(C(F)(F)F)nc1 | 96.5 | > 84 | 3.55 | 7.9 | > 291 | 3.46 | 0.5 |  |  |  |  |  | 
O=[N+]([O-])c1ncn(CCCCNS(=O)(=O)c2ccc(C(F)(F)F)cc2)n1 | 7.79 | 120 | 0.354 |  | 84.9 | 0.71 | 2.2 | 240 |  |  |  |  | 
O=[N+]([O-])c1ncn(CCCNS(=O)(=O)c2cc(C(F)(F)F)ccc2C(F)(F)F)n1 | 46.1 | 178 | 10.3 | > 10 | 115 | 0.644 | 2.4 |  |  |  |  |  | 
O=[N+]([O-])c1ncn(CCCNS(=O)(=O)c2ccc(-c3ccccc3)cc2)n1 | 7.54 | 1760 | 1.05 | 0.5 | 50 | 0.028 | 55.8 |  |  |  | 6 | 0.44 | 0.07
O=C(NCCCn1ccnc1[N+](=O)[O-])c1ccc(C(F)(F)F)cc1 | 13.8 | 29 | 21.4 |  | 177 | 6.05 | 0.3 |  |  |  |  |  | 
Nc1nc(N)nc(Nc2ccc([As]3SCC(CO)S3)cc2)n1 (configuration not stated) [MELARSOPROL] |  |  |  |  |  |  |  |  |  |  | 1 | 0.0034 | 0.0034
Cc1ccc(S(=O)(=O)NCCCn2cnc([N+](=O)[O-])n2)cc1 | 38.1 | > 747 | 2.54 | 4 | > 308 | 0.412 | 3.8 | > 121 |  |  | 23 | 5.63 | 0.24
O=C(NCCCn1cnc([N+](=O)[O-])n1)Nc1cc(C(F)(F)F)cc(C(F)(F)F)c1 | 11.4 | 33 | 6.03 | 1 | 24.2 | 0.734 | 2.1 | 4 |  |  | 5 | 0.81 | 0.18
O=C(NCCCn1cnc([N+](=O)[O-])n1)c1ccc(-c2ccccc2)cc1 | 8.37 | 2780 | 0.587 | 0.3 | 117 | 0.043 | 36.3 | 199 |  |  | 6 | 0.28 | 0.05
O=C(Cn1ccnc1[N+](=O)[O-])NCc1ccccc1 [BENZNIDAZOLE] |  |  |  |  |  | 1.56 |  |  |  |  | 10 | 21.8 | 2.2
O=[N+]([O-])c1ncn(CCNS(=O)(=O)c2ccc(C(F)(F)F)cc2)n1 | 32.4 | 248 | 2.79 | > 10 | 200 | 0.803 | 1.9 |  |  | Active |  |  | 
Cn1ccnc1S(=O)(=O)NCCn1cnc([N+](=O)[O-])n1 | > 332 | > 4 | 35.9 |  | > 332 | 83.4 | 0 | > 9.3 |  |  |  |  | 
Cn1ccnc1S(=O)(=O)NCCCn1cnc([N+](=O)[O-])n1 | 223 | > 15 | 21.9 |  | > 318 | 20.6 | 0.1 | > 14.5 |  |  |  |  | 
O=C(NCCCn1ccnc1[N+](=O)[O-])c1ccc(OC(F)(F)F)cc1 | 36 | 74 | 46.6 |  | 274 | 3.71 | 0.4 |  |  |  |  |  | 
O=C(NCCCCn1cnc([N+](=O)[O-])n1)c1ccc(C(F)(F)F)cc1 | 7.93 | 591 | 0.501 | 0.9 | 104 | 0.176 | 8.9 | 208 |  | Active | 10 | 1.3 | 0.13
CC1CS(=O)(=O)CCN1/N=C/c1ccc([N+](=O)[O-])o1 (configuration not stated) [NIFURTIMOX] |  |  |  |  |  |  |  |  |  | Active | 13 |  | 
